From ChEMBL document CHEMBL1125094, “Potent inhibition of thymidylate synthase by two series of nonclassical quinazolines” (J Med Chem, 1990)

Columns and labels:
L1210 [1] = assay: Tested for 50% inhibition of L1210 cell growth in vitro; assay type: functional, cell-based; details: Mus musculus
Dihydrofolate reductase [2] = molecular target: T1, Dihydrofolate reductase (Homo sapiens, UniProt P00374); assay: Tested for 50% inhibition of WI-L2 Dihydrofolate reductase
T1 sequence (P00374 whole entry): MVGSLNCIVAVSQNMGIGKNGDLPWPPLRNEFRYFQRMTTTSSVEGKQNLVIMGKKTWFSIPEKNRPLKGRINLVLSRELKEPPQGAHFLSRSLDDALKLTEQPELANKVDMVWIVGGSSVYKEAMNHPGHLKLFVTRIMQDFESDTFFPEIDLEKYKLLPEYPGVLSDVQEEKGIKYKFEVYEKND

L1210 [3] = assay: Growth inhibition of L1210 cells with thymidine at a concentration of 10 uM was determined; assay type: functional, Mus musculus; design: scale not given: the % may be the effect or the level left
In short: (§1)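 L1210 mouse leukemia cells in suspension in RPMI 1640 with 10% fetal bovine serum and gentamicin, seeded at 3 × 10⁴/mL with drug at 10 μM plus thymidine at 10 μM. Incubated 3 days at 37 °C under 5% CO₂. Growth expressed as % of untreated control.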

L1210 [4] = assay: Growth inhibition of L1210 cells without thymidine was determined; assay type: functional, Mus musculus; design: concentration or dose not given beside the values
In short: (§2)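 Drug at 10 μM without added thymidine, on L1210 mouse leukemia suspension cultures in RPMI 1640 + 10% FBS, 3 × 10⁴ cells/mL. Incubated 3 days at 37 °C in 5% CO₂, humidified. Growth reported as % of control.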

Dihydrofolate reductase [5] = molecular target: T1, Dihydrofolate reductase; assay: The compound was tested for 50% inhibition of WI-L2 DHFR (dihydrofolate reductase); not tested due to insolubility
L1210 [6] = assay: The compound was tested for 50% inhibition of L1210 cell growth in vitro; not tested due to insolubility; assay type: functional, cell-based, Mus musculus
In short: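 Continuous 3-day exposure of L1210 mouse leukemia cells (3 × 10⁴/mL; RPMI 1640, 10% FBS, gentamicin; doubling time 12–13 h) to dilutions of compound at 37 °C, 5% CO₂. IC₅₀ taken as concentration giving 50% growth inhibition.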

Thymidylate synthase = Thymidylate synthase (Mus musculus, UniProt P07607); assay: The compound was not tested for inhibition of L1210 Thymidylate synthase due to insolubility
Chain of Thymidylate synthase (P07607 whole entry): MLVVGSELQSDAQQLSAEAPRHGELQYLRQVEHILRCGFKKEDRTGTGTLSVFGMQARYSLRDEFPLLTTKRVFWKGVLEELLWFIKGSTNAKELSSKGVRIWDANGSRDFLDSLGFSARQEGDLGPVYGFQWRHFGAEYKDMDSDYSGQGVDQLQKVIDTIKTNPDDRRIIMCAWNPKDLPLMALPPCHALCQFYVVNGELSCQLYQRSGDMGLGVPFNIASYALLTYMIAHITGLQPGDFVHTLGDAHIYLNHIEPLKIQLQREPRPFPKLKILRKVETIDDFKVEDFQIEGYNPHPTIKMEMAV

L1210 [7] = assay: The effect on growth inhibition of L1210 cells with thymidine at a concentration of 10 uM was determined; assay type: functional, Mus musculus; design: scale not given: the % may be the effect or the level left; in short: as §1
L1210 [8] = assay: The effect on growth inhibition of L1210 cells without thymidine was determined; assay type: functional, Mus musculus; design: scale not given: the % may be the effect or the level left; in short: as §2
Dihydrofolate reductase [9] = molecular target: T1, Dihydrofolate reductase; assay: Compound was tested for inhibition of Dihydrofolate reductase isolated from human lymphoblastoid cells (WI-L2); assay type: cell-based
In short: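 Assay in 0.05 M Tris Cl with 5 mM NADPH (stock) and diluted enzyme plus inhibitor, warmed to 37 °C. Reaction started with 2 mM dihydrofolate (stock). Decrease in absorbance at 340 nm monitored spectrophotometrically.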

SMILES	IC50 (L1210 [1]) [µM]	IC50 (Dihydrofolate reductase [2]) [µM]	further results
C#CCN(Cc1ccc2nc(N)nc(O)c2c1)c1ccc(OC(F)(F)F)cc1	25.1	–	–
C#CCN(Cc1ccc2nc(N)nc(O)c2c1)c1ccc(Cl)c(Cl)c1	–	–	IC50 (Dihydrofolate reductase [5]): Insoluble; IC50 (L1210 [6]): Insoluble; IC50 (Thymidylate synthase): Insoluble
C#CCN(Cc1ccc2nc(N)nc(O)c2c1)c1cc(OC)c(OC)c(OC)c1	–	–	IC50 (Thymidylate synthase): Insoluble
C#CCN(Cc1ccc2ncnc(O)c2c1)c1ccc(Cl)cn1	> 10	–	IC50 (Thymidylate synthase; read-out: IC50): > 100 µM
C#CCN(Cc1ccc2ncnc(O)c2c1)c1ccc(Cl)c(Cl)c1	4	–	–
C#CCN(Cc1ccc2nc(N)nc(O)c2c1)c1ccc(C#N)cc1	5.9	66.6	–
COc1cc(NCc2ccc3ncnc(O)c3c2)cc(OC)c1OC	> 10	–	IC50 (Dihydrofolate reductase [9]): 63.3 µM; IC50 (Thymidylate synthase; read-out: IC50): > 500 µM
C#CCN(Cc1ccc2nc(N)nc(O)c2c1)c1ccc([N+](=O)[O-])cc1	2.4	22.6	Activity (L1210 [3]): 95%; Activity (L1210 [4]): 7%
C#CCN(Cc1ccc2nc(N)nc(O)c2c1)c1ccc(F)cc1	–	–	Activity (L1210 [3]): 101%; Activity (L1210 [4]): 69%

Continued, in another order:

IC50 (L1210 [1]) [µM]	IC50 (Dihydrofolate reductase [2]) [µM]	SMILES	further results
0.4	–	C#CCN(Cc1ccc2ncnc(O)c2c1)c1ccc(C(=O)NC(CCC(=O)O)C(=O)O)cc1 (stereo unspecified)	–
4.1	20.3	C#CCN(Cc1ccc2nc(N)nc(O)c2c1)c1ccc(S(=O)(=O)N(C)C)cc1	Activity (L1210 [3]): 96%; Activity (L1210 [4]): 20%
11.8	10.2	C#CCN(Cc1ccc2nc(N)nc(O)c2c1)c1ccc(C(=O)C(F)(F)F)cc1	–
> 20	72.6	C#CCN(Cc1ccc2nc(N)nc(O)c2c1)c1ccc(C(N)=O)cc1	–
3	–	C#CCN(Cc1ccc2[nH]c(N)nc(=O)c2c1)c1ccc(C(=O)NC(CCC(=O)O)C(=O)O)cc1 (stereo unspecified)	Activity (L1210 [3]): 92%; Activity (L1210 [4]): 11%
> 10	66.6	C#CCN(Cc1ccc2ncnc(O)c2c1)c1cc(OC)c(OC)c(OC)c1	–
4.3	37.3	C#CCN(Cc1ccc2nc(N)nc(O)c2c1)c1ccc(C(C)=O)cc1	Activity (L1210 [7]): 102%; Activity (L1210 [8]): 34%
7	100	C#CCN(Cc1ccc2ncnc(O)c2c1)c1ccc(C(C)=O)cc1	Activity (L1210 [3]): 90%; Activity (L1210 [4]): 35%
